Consider six compounds from ChEMBL document CHEMBL1921762, “Investigating the antimalarial action of 1,2,4-trioxolanes with fluorescent chemical probes” (J Med Chem, 2011).

The source made the active and inactive calls. No cut-off for these calls is given here.

The term IC50 denotes the midpoint of a concentration-inhibition curve. A high value points to weaker potency. Usually Ki stands for the equilibrium dissociation constant of an inhibitor or competing ligand from its target.

The subject of series [1] is Plasmodium falciparum. The series is described as follows: Induction of peroxidation of Plasmodium falciparum membrane-incorporated BODIPY at trophozoite stage at 250 nM after 2.5 hrs by fluorescence microscopic analysis. In kind it is functional, organism-based. Put shortly:
(§1)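 Cultures at each asexual stage were exposed at 37 °C for 2.5 h to 250 nM compound or 0.01% MeOH vehicle, then to 40 nM BODIPY 581/591 C11 for a further 30 min. Trophozoites were saponin-released; ring and segmenter stages were imaged in erythrocytes. Peroxidation was read as a red-to-yellow/green fluorescence shift by microscopy.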

Series [2] relates to Plasmodium falciparum. The series is described as follows: Antimalarial activity against Plasmodium falciparum FCB infected in human A-positive type erythrocytes after 72 hrs by SYBR Green I assay.
Series [3] has as its system Plasmodium falciparum. Description: Induction of peroxidation of Plasmodium falciparum membrane-incorporated BODIPY at asexual stage at 250 nM after 2.5 hrs by fluorescence microscopic analysis. It counts as functional, organism-based. An outline of the steps: as §1
In series [4] the test system is Plasmodium falciparum. The series is described as follows: Induction of peroxidation of Plasmodium falciparum membrane-incorporated BODIPY at ring stage at 250 nM after 2.5 hrs by fluorescence microscopic analysis. In kind it is functional, organism-based. An outline of the steps:
as §1

The subject of series [5] is Plasmodium falciparum. The series is described as follows: Induction of peroxidation of Plasmodium falciparum membrane-incorporated BODIPY at 250 nM after 2.5 hrs by fluorescence microscopic analysis. It counts as functional, organism-based. An outline of the steps: as §1
Series [6] is described as follows: Drug uptake in Plasmodium falciparum assessed as accumulation in nuclear lipid bodies at 500 nM. As to conditions: 0.5 µM, in the assay text read “neutral lipid bodies” for “nuclear lipid bodies”. In kind it is ADME. An outline of the steps: (§2)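 Mixed-stage P. falciparum cultures (strains FCB and 7G8, grown in human A+ or AB+ erythrocytes at 37 °C in supplemented RPMI 1640 under 90% N2/5% O2/5% CO2) were exposed to 500 nM probe for 10 min in RPMI at 37 °C. Cells were washed twice with PBS, viewed directly or after 0.2% saponin release, and imaged by 100X oil-immersion epifluorescence with phase contrast.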

Series [7] in a line: Drug uptake in Plasmodium falciparum assessed as accumulation in membranous structures at 500 nM. In kind it is ADME. As to conditions: 0.5 µM. An outline of the steps: as §2
Series [8] can be described thus: Drug uptake in Plasmodium falciparum assessed as accumulation in small spherical structures in digestive vacuole at 500 nM. It counts as ADME. The settings on record: 0.5 µM. Put shortly: (§3)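 Mixed-stage P. falciparum cultures were exposed to 500 nM fluorescent probe for 10 min in RPMI at 37 °C. They were washed twice with PBS, viewed directly or after 0.2% saponin release, and imaged live by epifluorescence at 100X oil immersion, with phase contrast overlay.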

The nature of series [9]: Drug uptake in Plasmodium falciparum […] lipid bodies assessed decrease in fluorescence at 500 nM pretreated with 500 nM unlabeled compound. The settings on record: 0.5 µM. It counts as ADME. Put shortly:
(§4)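 Mid- to late trophozoite cultures were pre-treated for 10 min at 37 °C with 500 nM unlabeled trioxolane or 0.01% MeOH vehicle in warm complete medium. Medium was then replaced with 500 nM fluorescent trioxolane for 10 min. Cells were washed, saponin-released and examined by fluorescence microscopy. Labeled NLB were counted in ~10 random fields (~300 parasites per group) and normalised to parasite number. Results are % decrease versus MeOH, from 3 experiments with t test.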

The nature of series [10]: Drug uptake in Plasmodium falciparum assessed as accumulation in […] lipid bodies at 500 nM in presence of methanol. It counts as ADME. The settings on record: 0.5 µM. Put shortly: as §4
Series [11] is described as follows: Drug uptake in Plasmodium falciparum assessed as cytoplasmic accumulation at 500 nM. It counts as ADME, Cytoplasm. The settings on record: 0.5 µM. An outline of the steps:
as §3

Series [12] relates to Plasmodium falciparum. Description: Drug uptake in Plasmodium falciparum assessed as subcellular localization at 500 nM. It counts as ADME, organism-based. The settings on record: 0.5 µM. Put shortly: as §3
Series [13] has as its system Plasmodium falciparum. The series is described as follows: Antimalarial activity against Plasmodium falciparum K1 infected in human A-positive type erythrocytes after 72 hrs by SYBR Green I assay. As to conditions: K1, 72 h.
A short description of series [14]: Binding affinity to Plasmodium falciparum calcium-transporting ATPase.

Take `CC(C)(C)OC(=O)NCCCNC1CCC2(CC1)OOC1(O2)C2CC3CC(C2)CC1C3` (mixture of isomers): the result in [1], in [3], in [4] and in series [5] was Active. Also, the IC50 in series [2] is 12.6 nM.

For `CN(C)c1cccc2c(S(=O)(=O)OC34CC5CC(C3)C3(OCC6(CCCCC6)O3)C(C5)C4)cccc12` (mixture of isomers), the Drug uptake result in [6] and in [7] was “Not Active” each time. Inhibition in [2] was half-maximal at 25000 nM (IC50).

With `CN(C)c1cccc2c(S(=O)(=O)OC34CC5CC(C3)C3(OOC6(CCCCC6)O3)C(C5)C4)cccc12` (mixture of isomers), the Drug uptake result in [8] is reported as “Active”; in series [9], “Not Active”; in series [10], “Active”. In addition, half-maximal inhibition in series [2] (IC50) required 17.9 nM.

`CN(C)c1cccc2c(S(=O)(=O)NCCCNC3CCC4(CC3)OOC3(O4)C4CC5CC(C4)CC3C5)cccc12` (mixture of isomers) registered an IC50 in series [2] of 14.6 nM. In addition, the Drug uptake entry is reported as “Active” in [11] and “Not Active” in [12].

In series [2], `C[C@@H]1CC[C@H]2[C@@H](C)C(=O)O[C@@H]3O[C@@]4(C)CC[C@@H]1[C@]32OO4` [ARTEMISININ] showed an IC50 of 8 nM.

As to `CC(C)(N)CNC(=O)C[C@H]1CC[C@]2(CC1)OO[C@]1(O2)C2CC3CC(C2)CC1C3` [OZ277], the midpoint of inhibition in series [13], the IC50, lay at 2.5 nM. For the same compound, the Ki in [14] was 7900 nM.
